Measured values published in PMC6082709 (Nature medicine, 2018).
Entries after “also recorded” stand apart in the source; their conditions may differ.

Tests used:
[1] = system: AML cell lines; assay: CellTiter-Glo cell viability across the cell line panel; format: cell-based, human; settings: for sensitivity of the Val-boroPro-sensitive AML cell lines to the compound: cell viability relative to DMSO; for sensitivity of the Val-boroPro-sensitive AML cell lines to the compound / reduction in cell viability: 48 h
[2] = system: caspase-1 knockout OCI-AML2, MV4;11 and THP-1 cells; assay: Cell viability of caspase-1 knockout cells; format: cell-based, human
[3] = system: K562 cells; assay: CellTiter-Glo cell viability assay; format: cell-based, human
[4] = system: HEK 293T cells; assay: CellTiter-Glo cell viability assay; format: cell-based, human; settings: HEK293T
[5] = system: non-AML cell lines; assay: CellTiter-Glo cell viability across the cell line panel; format: cell-based, human
Summary of the method: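 Cells were dispensed at 2000 cells/well in 25 μL of medium, and compound was added by pintool. MV4;11 and RS4;11 were incubated 22 h and all other lines 46 h, at 37 °C. Plates were equilibrated to room temperature, then CellTiter-Glo was added, with 2 min orbital shaking and 10 min at room temperature. Luminescence is expressed relative to DMSO as mean ± SEM of three biological replicates.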

[6] = system: NLRP1−/− THP-1 and MV4;11 cells; assay: LDH release / GSDMD cleavage in NLRP1 knockout cells; format: cell-based, human
[7] = system: CARD8−/− THP-1, MV4;11 and OCI-AML2 cells; assay: LDH release / GSDMD cleavage in CARD8 knockout cells; format: cell-based, human; settings: 2 μM; 24 h OCI-AML2 and MV4;11, 48 h THP-1
[8] = system: HEK 293T cells stably expressing hCASP1 and hGSDMD transfected with CARD8; assay: LDH release from transfected HEK 293T cells; format: cell-based, human; settings: 2 μM, 24 h; CARD8 but not NLRP1 or S297A CARD8
Summary of the method: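 HEK 293T cells stably expressed human caspase-1 (hygromycin-selected) and gasdermin D (puromycin-selected) after lentiviral transduction. They were seeded at 0.5 × 10^6/well in DMEM/10% FBS one day before Fugene HD transfection, with total DNA brought to 2 μg with RFP vector; RFP vector alone served as mock. After 24 h, cells got DMSO or 2 μM for a further 24 h. Supernatant LDH was measured (mean ± SEM, three experiments).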

[9] = system: sensitive AML cell lines; assay: Immunoblotting of GSDMD and PARP cleavage; format: cell-based, human; settings: 24 h
[10] = system: MV4;11 leukemia cells; assay: Disseminated MV4; format: in vivo, mouse; settings: 20 μg i.p. once daily, 5 days a week for 4 weeks; log-rank test
Summary of the method: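 Luciferase-expressing MV4;11 cells (1 million, neomycin-selected) were injected into the tail vein of 200 cGy-irradiated 7-week female NSG mice. From day 5, randomized mice (n=9/group) got 100 μL i.p. vehicle (1 mM HCl in PBS, pH 7.4) or 20 μg/100 μL once daily, 5 days/week for 4 weeks. BLI tracked burden. Survival ran from inoculation to moribund state (6/group), analysed by log-rank test.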

[11] = system: CASP1−/− MV4;11 leukemia cells; assay: Disseminated CASP1−/− MV4; format: in vivo, mouse; settings: 20 μg i.p. once daily, 5 days a week, 3 weeks
Summary of the method: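 NSG mice (female, 7 weeks, 200 cGy irradiated) received 1 million luciferase-expressing CASP1−/− MV4;11 cells by tail vein. On day 5 they were randomized (n=9/group) and dosed i.p. with 100 μL vehicle (1 mM HCl in PBS, pH 7.4) or 20 μg/100 μL once daily, 5 days/week. Dosing stopped after 3 weeks. Burden was tracked by bioluminescence; survival to moribund state used all 9 animals.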

[12] = Tolerability in MV4; format: in vivo, mouse; settings: NSG mice, 20 μg i.p., treatment day 23
Summary of the method: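 Disseminated MV4;11-Luc NSG model: mice were dosed i.p. with 100 μL vehicle (1 mM HCl/PBS) or 20 μg/100 μL daily, 5 days/week, and weighed daily. After 23 days of dosing, peripheral blood was taken from 3 mice per group, chosen by high, median and low BLI flux. It was analysed for complete blood counts and blood chemistry. Femur, spleen, lung and liver sections were H&E-stained.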

[13] = Evaluation in wild-type C57BL/6J mice; format: in vivo, mouse; settings: 20 μg i.p.
Summary of the method: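 Female C57BL/6J mice (7 weeks) received vehicle (1 mM HCl/PBS) or 20 μg either once (n=5/group, harvested at 6 h or 24 h) or once daily, 5 days/week for two weeks (10 doses, n=4, harvested 24 h after the last dose). Blood was analysed for complete blood count and blood chemistry.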

[14] = system: primary human cancer AML-10; assay: AML-10 patient-derived xenograft; format: in vivo, mouse; settings: 2 mg/kg, PDX model
[15] = system: primary AML cells; assay: Primary cancer cell assay; format: cell-based, human; settings: 20 µM, 48 h, FACS
[16] = system: primary T-ALL samples; assay: Primary cancer cell assay; format: cell-based, human; settings: 20 µM, FACS
Summary of the method: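 Bone marrow aspirates were strained, Ficoll-separated and ACK-lysed, then frozen; AML samples 1–4 were first passaged in NSG mice. Cells were thawed in IMDM/15% FBS with DNase1 and cultured with 2-mercaptoethanol, G-CSF, SCF, IL-3 and FLT3-ligand. One day later, 100,000 cells/well were treated in triplicate with 20 μM or DMSO for 40 h at 37 °C. Death was scored by flow cytometry (anti-human/anti-mouse CD45, PI or DAPI).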

[17] = system: primary B-ALL; assay: Primary cancer cell assay; format: cell-based, human; settings: 20 µM, 48 h, FACS
[18] = system: primary human cord blood CD34+ cells; assay: CellTiter-Glo cell viability assay; format: cell-based; settings: 6 μM, 24 h, Cell Titer Glo
Summary of the method: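 Human cord blood cells were thawed in IMDM/15% FBS with DNase1 (1 mg/mL). Culture medium was IMDM/10% FBS with TPO, SCF and G-CSF (each 100 ng/mL). Cells were assayed immediately after thawing at 2000 cells/well with pintool compound addition, incubated 22 h at 37 °C, and read by CellTiter-Glo luminescence after 2 min shaking and 10 min at room temperature.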

[19] = cited from earlier work
[20] = system: G-CSF and Cxcl1; settings: mice; cited from earlier work
[21] = system: G-CSF; settings: healthy volunteers and cancer patients; cited from earlier work
[22] = system: THP-1 or MV4;11 cells; assay: LDH release with Val-boroPro plus bortezomib; format: cell-based, human; settings: bortezomib 100 nM with Val-boroPro 2 μM, 6 h
[23] = system: AML cell lines; settings: cited from earlier work

CC[C@@H](C)[C@H](N)C(=O)N1Cc2ccccc2C1 [L-allo-Ile-isoindoline]
sensitivity of the Val-boroPro-sensitive AML cell lines to the compound [1]: sensitive
sensitivity of caspase-1 knockout cells [2]: resistant

CC(C)[C@H](N)C(=O)N1CCC[C@H]1B(O)O [Val-boroPro]
cell death after 5 days of treatment [3]: no cell death
cell death after 5 days of treatment [4]: no cell death
reduction in cell viability ([1]; KG1, THP-1 and NOMO-1): 40–65%
reduction in cell viability ([1]; MV4;11, OCI-AML2, SET-2, RS4;11 and MOLM-13): > 80%
IC50 ([1]; Homo sapiens, read-out: IC50 values in sensitive AML cell lines): 6 to 206 nM
time in which cells died ([1]; MV4;11 and OCI-AML2 cells): 1 to 2 days
compound treatment required to achieve maximal cell killing ([1]; THP-1 and NOMO-1 cells): 5 days
activity against non-AML cell lines tested [5]: no activity
sensitivity of caspase-1 knockout cells [2]: resistant
pyroptosis in NLRP1−/− cells [6]: induced pyroptosis
sensitivity of CARD8−/− cells (GSDMD cleavage, cell death) [7]: completely resistant
cytotoxicity in CARD8-expressing HEK 293T cells [8]: sensitive
cleavage of gasdermin D (GSDMD), not PARP [9]: induced cleavage
median extension in survival [10]: 24.5 days
efficacy against CASP1−/− MV4;11 cells in vivo (bioluminescence, survival) [11]: absolutely no efficacy; also recorded: not statistically different
effects on peripheral blood cell counts, serum chemistry, body weight [12]: no significant effects
effects on peripheral blood counts or body weight [13]: no significant effects
weight loss associated with leukemia progression [14]: slowed weight loss
cell death in primary AML samples [15]: sensitive
cell death in primary T-ALL samples [16]: completely resistant
cell death in primary B-ALL [17]: sensitive
cell death in primary CD34+ human cord blood cells [18]: sensitive
maximum tolerated dose in humans [19]: without reaching a maximum tolerated dose
serum concentrations reached in humans [19]: > 100 nM
serum protein levels of several cytokines, including G-CSF and Cxcl1 [20]: increases
levels of a number of cytokines, including G-CSF [21]: elevated

CC(C)C[C@H](NC(=O)[C@H](Cc1ccccc1)NC(=O)c1cnccn1)B(O)O [bortezomib]
effect on activation of CARD8 by Val-boroPro (LDH release) [22]: blocks

N[C@@H](CC(=O)N1CCn2c(nnc2C(F)(F)F)C1)Cc1cc(F)c(F)cc1F [sitagliptin]
sensitivity of the Val-boroPro-sensitive AML cell lines to the compound [1]: not sensitive

N#C[C@@H]1CCCN1C(=O)CNC12CC3CC(CC(O)(C3)C1)C2 [vildagliptin]
anti-AML cytotoxicity on its own [23]: did not exhibit any anti-AML cytotoxicity
